We go through four compounds from ChEMBL document CHEMBL1155859, “Synthesis of hydantoin analogues of (2S,3R,4S)-4-hydroxyisoleucine with insulinotropic properties” (Bioorg Med Chem Lett, 2008).

Each structure is given as a SMILES string. The source made the active and inactive calls. The rule behind the calls is not given here.

One data set is filed under the species Rattus norvegicus. In words: Increase in insulin secretion in Sprague-Dawley rat pancreatic Langerhans islets below 25 uM. The data set is classed as functional. The procedure, abridged: (§1)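 Islets from male Sprague-Dawley rats (360–390 g) are digested with collagenase XI (2.5 mg/ml, HBSS, 35 min, 37 °C), purified on a Histopaque gradient and handpicked. They are pre-incubated 60 min at 37 °C, 5% CO2, in KRB with 8.3 mM glucose. Medium insulin is measured by ELISA in pg/islet/h (n = 6–12) against untreated basal.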

The nature of data set [1]: Increase in insulin secretion in Sprague-Dawley rat pancreas assessed per Langerhans islet. It is filed as functional. In a few lines:
as §1

Data set [2] in a line: Lactone formation at pH 1 after 4 hrs. The note with it: buffer, pH 1, 4 h.
A short description of data set [3]: Increase in insulin secretion in Sprague-Dawley rat pancreas at 75 uM assessed per Langerhans islet. It is filed as functional. The procedure, abridged: as §1
Data set [4] in a line: Lactone formation at pH 1 after 1 hr. The note with it: buffer, pH 1, 1 h.
A short description of data set [5]: Increase in insulin secretion in Sprague-Dawley rat pancreatic Langerhans islets at 25 uM. The data set is classed as functional. In a few lines:
as §1

The nature of data set [6]: Increase in insulin secretion in Sprague-Dawley rat pancreatic Langerhans islets at 200 uM. It is filed as functional. The procedure, abridged: as §1

Turning to `C[C@@H]([C@H](C)O)[C@H](N)C(=O)O`, in the data set filed under Rattus norvegicus, the result was inactive. Moreover, the Activity in data set [1] turned out to be 45 pg/h; in data set [3], 100 pg/h. The Lactone formation in data set [2] is reported as 32%; in data set [4], 10%.

As for `C[C@@H]([C@H](C)O)[C@@H]1NC(=O)NC1=O`, in data set [1], the Activity was found to be 100 pg/h.

In the case of `C[C@@H]([C@H](C)O)[C@H]1NC(=O)NC1=O`, the Activity in data set [5] amounted to 120%; in data set [1], 100 pg/h.

Take `CCOc1cc(CC(=O)N[C@@H](CC(C)C)c2ccccc2N2CCCCC2)ccc1C(=O)O` [REPAGLINIDE]: the Activity in data set [6] was determined as 100%; in data set [1], 100 pg/h.
